Test results from ChEMBL document CHEMBL4350958, “Rational Design of Short Peptide Variants by Using Kunitzin-RE, an Amphibian-Derived Bioactivity Peptide, for Acquired Potent Broad-Spectrum Antimicrobial and Improved Therapeutic Potential of Commensalism Coinfection of Pathogens” (J Med Chem, 2019).

How the values were obtained:
[1] = test system: Escherichia coli; experiment: Antibacterial activity against Escherichia coli K99 measured after 24 hrs; type: functional; conditions: K99, 24 h
Outline: (§1)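 Broth microdilution adapted from NCCLS. Mid-log bacteria were diluted in MHB to a final (0.5–1) × 10^5 CFU mL−1. Peptides were serially diluted in 0.2% BSA and mixed with an equal volume of cells. After 24 h at 37 °C, MIC was read at A492 as the lowest concentration inhibiting 95% of growth. At least three independent experiments, each with three technical replicates.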

[2] = test system: Escherichia coli; experiment: Antibacterial activity against Escherichia coli ATCC 25922 measured after 18 to 24 hrs in presence of KCl; type: functional
[3] = test system: Escherichia coli; experiment: Antibacterial activity against Escherichia coli 078 measured after 24 hrs; type: functional; conditions: Escherichia coli, 078, 24 h; outline: as §1
[4] = test system: Salmonella typhimurium; experiment: Bactericidal activity against Salmonella typhimurium C7731 incubated for 24 hrs followed by replating on agar plate and measured after overnight incubation; type: functional, Salmonella enterica subsp. enterica serovar Typhimurium; conditions: Salmonella enterica, C7731, 24 h; read-out: MBC>99.9
Outline: (§2)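 Mid-log bacteria diluted in MHB to (0.5–1) × 10^5 CFU/mL and mixed 1:1 with peptide serially diluted in 0.2% BSA. After 24 h at 37 °C, 50 μL of each mixture was plated on agar and incubated overnight. MBC taken as the lowest concentration killing >99.9% of cells. At least three independent experiments, each with three technical replicates.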

[5] = test system: Candida albicans; experiment: Antifungal activity against Candida albicans cgmcc2.2086 measured after 48 hrs in presence of CaCl by broth microdilution method; type: functional; conditions: cgmcc2.2086, 48 h
[6] = test system: Escherichia coli; experiment: Bactericidal activity against Escherichia coli K99 incubated for 24 hrs followed by replating on agar plate and measured after overnight incubation; type: functional; conditions: K99, 24 h, read-out: MBC>99.9; outline: as §2
[7] = test system: Candida albicans; experiment: Antifungal activity against Candida albicans cgmcc2.2086 measured after 48 hrs by broth microdilution method; type: functional; conditions: cgmcc2.2086, 48 h
Outline: (§3)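 Modified CLSI M27-A2 microdilution. Yeast colonies were diluted in MOPS-buffered RPMI 1640 to a final (0.5–1) × 10^3 CFU mL−1 and mixed with an equal volume of peptide serially diluted in 0.2% BSA. After 48 h at 28 °C, MIC was read at A492 as the lowest concentration inhibiting 95% of growth. At least three independent experiments, each with three technical replicates.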

[8] = test system: Staphylococcus epidermidis; experiment: Bactericidal activity against Staphylococcus epidermidis ATCC 12228 incubated for 24 hrs followed by replating on agar plate and measured after overnight incubation; type: functional; conditions: ATCC 12228, 24 h, read-out: MBC>99.9; outline: as §2
[9] = test system: Escherichia coli; experiment: Antibacterial activity against Escherichia coli ATCC 25922 measured after 18 to 24 hrs in presence of NaCl; type: functional
[10] = Therapeutic index, ratio of MHC10 for hemolytic activity in human RBC to MIC95 against Staphylococcus epidermidis ATCC 12228; type: toxicity; conditions: human red blood cells (erythrocytes), read-out: TI
Outline: (§4)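 Therapeutic index = MHC divided by MIC. MHC is the lowest concentration giving >10% lysis of human RBC (1 h, 37 °C, 1-128 µM, A576). MIC is 95% growth inhibition by broth microdilution: bacteria in MHB 24 h at 37 °C; Candida in MOPS-buffered RPMI 1640 at (0.5–1) × 10^3 CFU mL−1, 48 h at 28 °C.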

[11] = test system: Staphylococcus aureus; experiment: Antibacterial activity against Staphylococcus aureus ATCC 29213 measured after 18 to 24 hrs in presence of CaCl2; type: functional
[12] = test system: Candida albicans; experiment: Antifungal activity against Candida albicans cgmcc2.2086 measured after 48 hrs in presence of FeCl by broth microdilution method; type: functional; conditions: cgmcc2.2086, 48 h
[13] = test system: Staphylococcus aureus; experiment: Bactericidal activity against Staphylococcus aureus ATCC 25923 incubated for 24 hrs followed by replating on agar plate and measured after overnight incubation; type: functional; conditions: ATCC 25923, 24 h, read-out: MBC>99.9
Outline: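 After the 24 h, 37 °C MHB microdilution MIC assay, 50 μL from each well was plated on agar and incubated overnight. MBC taken as lowest peptide concentration killing >99.9% of cells. At least three independent experiments, each with three technical replicates.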

[14] = test system: Escherichia coli; experiment: Antibacterial activity against Escherichia coli UB1005 measured after 24 hrs; type: functional; conditions: UB1005, 24 h; outline: as §1
[15] = test system: Staphylococcus aureus; experiment: Antibacterial activity against Staphylococcus aureus ATCC 29213 measured after 18 to 24 hrs in presence of NaCl; type: functional
[16] = test system: Salmonella typhimurium; experiment: Antibacterial activity against Salmonella typhimurium C7731 measured after 24 hrs; type: functional, Salmonella enterica subsp. enterica serovar Typhimurium; conditions: Salmonella enterica, C7731, 24 h; outline: as §1
[17] = Therapeutic index, ratio of MHC10 for hemolytic activity in human RBC to MIC95 against Staphylococcus aureus ATCC 29213; type: toxicity; conditions: human red blood cells (erythrocytes), read-out: TI; outline: as §4
[18] = test system: Candida albicans; experiment: Antifungal activity against Candida albicans cgmcc2.2086 measured after 48 hrs in presence of NH4Cl by broth microdilution method; type: functional; conditions: cgmcc2.2086, 48 h
[19] = test system: Candida parapsilosis; experiment: Antifungal activity against Candida parapsilosis cgmcc2.3989 measured after 48 hrs by broth microdilution method; type: functional; conditions: Lodderomyces parapsilosis, cgmcc2.3989, 48 h; outline: as §3
[20] = test system: Escherichia coli; experiment: Antibacterial activity against Escherichia coli ATCC 25922 measured after 18 to 24 hrs in presence of FeCl3; type: functional
[21] = test system: Escherichia coli; experiment: Bactericidal activity against Escherichia coli 078 incubated for 24 hrs followed by replating on agar plate and measured after overnight incubation; type: functional; conditions: Escherichia coli, 078, 24 h; read-out: MBC>99.9
Outline: (§5)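 After the 24 h, 37 °C MHB microdilution (0.5–1 × 10^5 CFU mL−1 inoculum, peptides diluted in 0.2% BSA), 50 μL from each well was plated on agar and incubated overnight. MBC was taken as the lowest concentration killing >99.9% of cells. Three or more independent experiments, each with triplicate technical replicates.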

[22] = test system: Staphylococcus aureus; experiment: Antibacterial activity against methicillin-resistant Staphylococcus aureus ATCC 43300 measured after 24 hrs; type: functional; conditions: ATCC 43300, 24 h
Outline: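 Broth microdilution modified from NCCLS. Mid-log bacteria at (0.5–1) × 10^5 CFU mL−1 in MHB, mixed with peptides serially diluted in 0.2% BSA. Incubated 24 h at 37 °C, read at A492. MIC taken as lowest concentration giving 95% growth inhibition. At least three independent experiments, each with three technical replicates.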

[23] = test system: Salmonella typhimurium; experiment: Antibacterial activity against Salmonella typhimurium ATCC 14028 measured after 24 hrs; type: functional, Salmonella enterica subsp. enterica serovar Typhimurium; conditions: Salmonella enterica, ATCC 14028, 24 h; outline: as §1
[24] = test system: Escherichia coli; experiment: Bactericidal activity against Escherichia coli ATCC 25922 incubated for 24 hrs followed by replating on agar plate and measured after overnight incubation; type: functional; conditions: ATCC 25922, 24 h, read-out: MBC>99.9; outline: as §5
[25] = test system: Candida albicans; experiment: Antifungal activity against Candida albicans cgmcc2.2086 measured after 48 hrs in presence of NaCl by broth microdilution method; type: functional; conditions: cgmcc2.2086, 48 h
[26] = test system: Erythrocyte; experiment: Hemolytic activity in human RBC measured after 1 hr; type: ADME, cell-based
Outline: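 Fresh healthy-donor human erythrocytes at ~1% (v/v) in PBS pH 7.4, mixed 1:1 with peptide (1–128 µM), 1 h at 37 °C. After centrifugation at 1000×g, supernatant hemoglobin read at 576 nm. Untreated cells set 0% and 0.1% Triton X-100 set 100%. MHC defined as the concentration giving >10% hemolysis. Three or more independent experiments, triplicates.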

[27] = test system: Staphylococcus aureus; experiment: Antibacterial activity against Staphylococcus aureus ATCC 29213 measured after 18 to 24 hrs in presence of FeCl3; type: functional

H-AARIILRWRFR-NH2
MIC95 [1]: 2 µM | MIC95 [2]: 2 µM | MIC95 [3]: 2 µM | MBC [4]: 4 µM | MIC95 [5]: 32 µM | MBC [6]: 4 µM | MIC95 [7]: 8 µM | MBC [8]: 4 µM | MIC95 [9]: 8 µM | selectivity ratio [10]: 215 | MIC95 [11]: 2 µM | MIC95 [12]: 8 µM | MBC [13]: 4 µM | MIC95 [14]: 4 µM | MIC95 [15]: 4 µM | MIC95 [16]: 4 µM | selectivity ratio [17]: 215 | MIC95 [18]: 8 µM | MIC95 [19]: 4 µM | MIC95 [20]: 4 µM | MBC [21]: 2 µM | MIC95 [22]: 1 µM | MIC95 [23]: 2 µM | MBC [24]: 4 µM | MIC95 [25]: 16 µM | MHC10 [26]: > 128 µM | MIC95 [27]: 1 µM

H-AARIILRIRFR-NH2
MIC95 [1]: 4 µM | MIC95 [2]: 2 µM | MIC95 [3]: 2 µM | MBC [4]: 8 µM | MIC95 [5]: 64 µM | MBC [6]: 4 µM | MIC95 [7]: 8 µM | MBC [8]: 4 µM | MIC95 [9]: 8 µM | selectivity ratio [10]: 64 | MIC95 [11]: 16 µM | MIC95 [12]: 8 µM | MBC [13]: 4 µM | MIC95 [14]: 4 µM | MIC95 [15]: 8 µM | MIC95 [16]: 4 µM | selectivity ratio [17]: 64 | MIC95 [18]: 8 µM | MIC95 [19]: 4 µM | MIC95 [20]: 4 µM | MBC [21]: 4 µM | MIC95 [22]: 2 µM | MIC95 [23]: 2 µM | MBC [24]: 4 µM | MIC95 [25]: 32 µM | MHC10 [26]: 128 µM | MIC95 [27]: 2 µM

H-AARIILRRRFR-NH2
MIC95 [1]: 8 µM | MIC95 [2]: 64 µM | MIC95 [3]: 16 µM | MBC [4]: 16 µM | MIC95 [5]: > 128 µM | MBC [6]: 16 µM | MIC95 [7]: 128 µM | MBC [8]: 32 µM | MIC95 [9]: 128 µM | selectivity ratio [10]: 13.4 | MIC95 [11]: 128 µM | MIC95 [12]: > 128 µM | MBC [13]: 64 µM | MIC95 [14]: 16 µM | MIC95 [15]: 128 µM | MIC95 [16]: 8 µM | selectivity ratio [17]: 13.4 | MIC95 [18]: > 128 µM | MIC95 [19]: 64 µM | MIC95 [20]: 32 µM | MBC [21]: 32 µM | MIC95 [22]: 16 µM | MIC95 [23]: 32 µM | MBC [24]: 16 µM | MIC95 [25]: > 128 µM | MHC10 [26]: > 128 µM | MIC95 [27]: 16 µM

H-AARRILRWIFR-NH2
MIC95 [1]: 4 µM | MIC95 [2]: 8 µM | MIC95 [3]: 4 µM | MBC [4]: 8 µM | MIC95 [5]: 128 µM | MBC [6]: 8 µM | MIC95 [7]: 8 µM | MBC [8]: 8 µM | MIC95 [9]: 64 µM | selectivity ratio [10]: 45.2 | MIC95 [11]: 8 µM | MIC95 [12]: 8 µM | MBC [13]: 8 µM | MIC95 [14]: 4 µM | MIC95 [15]: 64 µM | MIC95 [16]: 4 µM | selectivity ratio [17]: 45.2 | MIC95 [18]: 8 µM | MIC95 [19]: 8 µM | MIC95 [20]: 8 µM | MBC [21]: 4 µM | MIC95 [22]: 8 µM | MIC95 [23]: 4 µM | MBC [24]: 4 µM | MIC95 [25]: 32 µM | MHC10 [26]: > 128 µM | MIC95 [27]: 4 µM

H-AARIILRGRFR-NH2
MIC95 [1]: 2 µM | MIC95 [2]: 8 µM | MIC95 [3]: 4 µM | MBC [4]: 16 µM | MIC95 [5]: > 128 µM | MBC [6]: 8 µM | MIC95 [7]: 128 µM | MBC [8]: 16 µM | MIC95 [9]: 64 µM | selectivity ratio [10]: 26.9 | MIC95 [11]: 64 µM | MIC95 [12]: 128 µM | MBC [13]: 32 µM | MIC95 [14]: 4 µM | MIC95 [15]: > 128 µM | MIC95 [16]: 8 µM | selectivity ratio [17]: 26.9 | MIC95 [18]: > 128 µM | MIC95 [19]: 64 µM | MIC95 [20]: 4 µM | MBC [21]: 8 µM | MIC95 [22]: 8 µM | MIC95 [23]: 4 µM | MBC [24]: 8 µM | MIC95 [25]: > 128 µM | MHC10 [26]: > 128 µM | MIC95 [27]: 8 µM
